Results published in ChEMBL document CHEMBL1138034, “Structural studies on bioactive compounds. 40.(1) Synthesis and biological properties of fluoro-, methoxyl-, and amino-substituted 3-phenyl-4H-1-benzopyran-4-ones and a comparison of their antitumor activities with the activities of related 2-phenylbenzothiazoles” (J Med Chem, 2006).
Calls of active or inactive are those of the source. The calls are words filed in the database; no cut-off is given here.

Assays:
MDA-MB-468 [1] = assay: Antiproliferative activity against human MDA-MB-468 cell line; type: functional
In short: (§1)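 Cells kept in RPMI 1640 with 2 mM L-glutamine and 10% fetal calf serum, 37 °C, 5% CO₂, passaged twice weekly. 5 × 10³ cells/well allowed 24 h to adhere, then exposed 72 h to compound at final 0.1 nM–100 µM (n = 8). MTT read-out: MTT 400 µg/mL for 4 h at 37 °C, formazan dissolved in DMSO/glycine buffer pH 10.5, absorbance 550 nm; GI50 derived.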

MCF7 = assay: Antiproliferative activity against human MCF7 cell line; type: functional; in short: as §1
HT-29 = assay: Antiproliferative activity against human HT29 cell line; type: functional; in short: as §1
HCT-116 = assay: Antiproliferative activity against human HCT116 cell line; type: functional; in short: as §1
[2] = tested on: Panel NCI-60 (60 carcinoma cell lines); assay: Antiproliferative activity against human NCI60 cell line; type: functional
Cytochrome P450 1A1 = molecular target: T1, Cytochrome P450 1A1 (Homo sapiens, UniProt P04798); assay: Inhibition of CYP1A1 by EROD assay; type: ADME
T1 sequence (P04798 whole entry): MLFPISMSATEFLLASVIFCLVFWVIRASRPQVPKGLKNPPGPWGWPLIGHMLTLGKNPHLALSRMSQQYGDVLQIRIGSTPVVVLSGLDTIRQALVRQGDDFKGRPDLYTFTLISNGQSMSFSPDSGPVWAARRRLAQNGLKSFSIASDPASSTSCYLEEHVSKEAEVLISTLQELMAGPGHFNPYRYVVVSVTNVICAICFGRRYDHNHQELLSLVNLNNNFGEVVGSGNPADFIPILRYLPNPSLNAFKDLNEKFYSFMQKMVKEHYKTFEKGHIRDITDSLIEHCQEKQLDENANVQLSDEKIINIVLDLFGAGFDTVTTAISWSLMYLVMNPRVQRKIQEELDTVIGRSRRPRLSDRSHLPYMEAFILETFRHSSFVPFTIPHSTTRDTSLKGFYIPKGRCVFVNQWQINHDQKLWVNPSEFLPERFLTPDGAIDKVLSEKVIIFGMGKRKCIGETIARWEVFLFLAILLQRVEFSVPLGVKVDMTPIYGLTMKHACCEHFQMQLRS
In short: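 EROD fluorometric assay. Recombinant CYP1A1 microsomes (0.1 mg/mL) in 100 mM Tris-HCl pH 7.4 with 50 µM MgCl₂ and 100 µM 7-ethoxyresorufin, with compound at 1, 10 or 100 µM. Preincubated 5 min at 37 °C, started with 500 µM NADPH, run 15 min at 37 °C, stopped with ice-cold acetonitrile. Resorufin read at ex 530/em 585 nm against a standard curve; no-microsome and DMSO controls.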

MDA-MB-468 [3] = assay: Antiproliferative activity against human MDA-MB-468 cell line in presence of 10 nM TBDD; type: functional
In short: (§2)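 MDA-MB-468 cells, 5 × 10³/well, allowed 24 h to adhere, then co-exposed 72 h to isoflavone (final 0.1 nM–100 µM, n = 8) plus TBDD at final 10 nM (n = 4). Viability measured by MTT (400 µg/mL, 4 h, 37 °C), formazan dissolved in DMSO/glycine pH 10.5, absorbance 550 nm.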

MDA-MB-468 [4] = assay: Cytotoxicity against human MDA-MB-468 cell line at 3 uM in presence of TBDD; type: functional, cell-based; in short: as §2
MDA-MB-435 = assay: Antiproliferative activity against human MDA-MB-435 cell line expressing ARNT splice variant

SMILES | GI50 (MDA-MB-468 [1]) [µM] | GI50 (MCF7) [µM] | GI50 (HT-29) [µM] | GI50 (HCT-116) [µM] | IC50 (Cytochrome P450 1A1) [µM] | GI50 (MDA-MB-468 [3]) [µM] | GI50 (MDA-MB-435) [µM] | GI50 [2] [µM] | Activity (MDA-MB-468 [4])
O=c1c(-c2ccc3c(c2)OCO3)coc2ccc(F)cc12 | 1.5 | 60 |  |  |  | 2 |  | 50 | 
COc1ccc(-c2coc3ccccc3c2=O)cc1OC | 66.5 | 88.1 | > 100 | > 100 |  | < 1 |  | 50 | 
O=c1c(-c2ccc(Cl)cc2)coc2ccccc12 |  |  |  |  |  |  |  | 50 | 
Cc1cc(-c2nc3cc(F)ccc3s2)ccc1N | < 0.0001 | < 0.0001 | 63 | 16 |  |  |  |  | 
COc1ccc(-c2coc3cc(F)c(F)cc3c2=O)cc1OC | 17.2 | 41.5 | 22.6 | 39.7 |  |  | > 30 | 50 | 
Nc1ccc(-c2coc3ccccc3c2=O)cc1 | 6 | 64.9 | 8.1 | 17.3 |  |  |  | 50 | 
COc1ccc(-c2coc3c(F)cccc3c2=O)cc1OC | 41.9 | 75.5 | 88 | 67.8 |  | < 1 |  | 50 | Active
O=c1c(-c2ccc(Br)cc2)coc2ccccc12 |  |  |  |  |  |  |  | 50 | 
COc1ccc(-c2coc3c(F)cc(F)cc3c2=O)cc1OC | 6.3 | 46.7 | 7.2 | 8.1 |  |  | > 30 | 50 | 
O=c1c(-c2cccc([N+](=O)[O-])c2)coc2ccccc12 |  |  |  |  |  |  |  | 50 | 
COc1cccc(-c2coc3ccccc3c2=O)c1 | 29 | > 100 | 88 | > 100 |  | < 1 |  | 50 | 
COc1ccc(-c2coc3c(F)c(F)ccc3c2=O)cc1OC | 21.6 | 47.2 | 31.7 | 26 |  | < 1 |  | 50 | 
COc1ccc(-c2nc3cc(F)ccc3s2)cc1OC | < 0.0001 | 0.008 | 2.6 | 5.4 |  |  |  |  | 

Second part, led by results:

GI50 (MDA-MB-468 [1]) [µM] | GI50 (MCF7) [µM] | GI50 (HT-29) [µM] | GI50 (HCT-116) [µM] | IC50 (Cytochrome P450 1A1) [µM] | GI50 (MDA-MB-468 [3]) [µM] | GI50 (MDA-MB-435) [µM] | SMILES | GI50 [2] [µM] | Activity (MDA-MB-468 [4])
58.9 | 90.6 | 87 | 80.2 | < 100 | < 1 |  | COc1ccc(-c2coc3cc(F)ccc3c2=O)cc1OC | 50 | Active
4.8 | 8.8 | 6.1 | 8.5 |  |  |  | Nc1ccc(-c2coc3ccc(F)cc3c2=O)cc1 | 50 | 
0.9 | 93.1 | 88.2 | 65.3 | < 100 | < 1 | > 30 | COc1ccc(-c2coc3ccc(F)cc3c2=O)cc1OC | 50 | 
6.4 | 7.9 | 8.6 | 7.2 |  |  |  | Nc1ccc(-c2coc3cc(F)ccc3c2=O)cc1 | 50 | 
 |  |  |  | < 100 |  |  | COc1ccc(-c2coc3ccc(F)cc3c2=O)cc1 | 50 | 
9.9 | 43.8 | 17.6 | 8.5 |  |  | > 30 | COc1ccc(-c2coc3cc(F)ccc3c2=O)cc1 | 50 | 
